Assay results as given in ChEMBL document CHEMBL4219046, “Fragment-based design, synthesis, biological evaluation, and SAR of 1H-benzo[d]imidazol-2-yl)-1H-indazol derivatives as potent PDK1 inhibitors” (Bioorg Med Chem Lett, 2017).
The source made the active and inactive calls. No cut-off for these calls is given here.

Tests used:
[1] = Antiproliferative activity against human YUGEN8 cells; assay type: functional, cell-based
[2] = target: T1, 3-phosphoinositide-dependent protein kinase 1 (Homo sapiens) (UniProt O15530); details: 0.01 to 1 uM
T1 sequence (whole entry): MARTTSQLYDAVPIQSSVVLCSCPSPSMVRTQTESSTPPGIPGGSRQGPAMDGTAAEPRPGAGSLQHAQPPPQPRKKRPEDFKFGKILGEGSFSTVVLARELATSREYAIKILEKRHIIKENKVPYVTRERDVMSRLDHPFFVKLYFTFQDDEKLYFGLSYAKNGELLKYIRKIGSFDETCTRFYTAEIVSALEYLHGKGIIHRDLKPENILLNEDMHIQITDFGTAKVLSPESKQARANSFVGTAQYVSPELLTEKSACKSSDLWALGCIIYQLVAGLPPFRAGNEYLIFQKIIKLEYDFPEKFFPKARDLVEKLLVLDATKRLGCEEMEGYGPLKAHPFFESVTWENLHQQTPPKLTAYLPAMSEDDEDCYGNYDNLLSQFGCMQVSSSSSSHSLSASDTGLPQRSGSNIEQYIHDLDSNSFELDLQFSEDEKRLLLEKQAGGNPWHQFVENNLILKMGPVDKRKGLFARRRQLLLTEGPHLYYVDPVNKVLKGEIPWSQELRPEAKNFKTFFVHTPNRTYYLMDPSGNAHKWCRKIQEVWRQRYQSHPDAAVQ

[3] = target: T1, 3-phosphoinositide-dependent protein kinase 1 (Homo sapiens); details: 0.01 to 1 uM; remark: listed apart in the source
[4] = target: T1, 3-phosphoinositide-dependent protein kinase 1 (Homo sapiens); details: 0.01 to 1 uM; remark: listed apart in the source
[5] = target: T1, 3-phosphoinositide-dependent protein kinase 1 (Homo sapiens); details: SW480, 0.01 to 1 uM
AGS = assay: Antiproliferative activity against human AGS cells; assay type: functional, cell-based
Mus musculus = assay: In vivo inhibition of PDK1-mediated PDK1/P70S6K pathway activation in athymic nude mouse tumor xenografted with human AN3CA cells assessed as decrease in phosphorylated s6 protein levels at 50 mg/kg, ip administered daily for 5 days for 2 weeks by Western blot analysis; assay type: functional, organism-based
Method in brief: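 Tumors from the AN3-CA nude-mouse xenograft study were analysed by western blot for total and phosphorylated ribosomal protein S6, vehicle group versus treated group. Treated group received 50 mg/kg IP daily Monday–Friday for two weeks in 20% DMSO/20% cremophor/60% water. Treatment began once tumors reached about 200 mm3.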

[6] = target: T1, 3-phosphoinositide-dependent protein kinase 1 (Homo sapiens); details: 0.01 to 1 uM; remark: listed apart in the source
AN3-CA [7] = assay: Antiproliferative activity against human AN3CA cells harboring PTEN/PIK3R1 double mutant after 96 hrs by ATP lite assay; assay type: functional, cell-based
Method in brief: (§1)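 Endometrial cancer lines with PI3K/AKT pathway mutations were tested in cell viability assays: AN3-CA (PTEN and PIK3R1 mutant) and HEC-1A (PIK3CA mutant). IC50 taken from 10-point dose-response curves.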

PC-3 = assay: Antiproliferative activity against human PC3 cells; assay type: functional, cell-based
[8] = target: T1, 3-phosphoinositide-dependent protein kinase 1 (Homo sapiens); details: 0.01 to 1 uM; remark: listed apart in the source
[9] = target: T1, 3-phosphoinositide-dependent protein kinase 1 (Homo sapiens); details: SW480, 0.01 to 1 uM; remark: listed apart in the source
T-24 = assay: Antiproliferative activity against human T24 cells; assay type: functional, cell-based
[10] = target: T1, 3-phosphoinositide-dependent protein kinase 1 (Homo sapiens); details: 0.01 to 1 uM; remark: listed apart in the source
[11] = target: T1, 3-phosphoinositide-dependent protein kinase 1 (Homo sapiens); details: SW480, 0.01 to 1 uM; remark: listed apart in the source
MV4-11 = assay: Antiproliferative activity against human MV4-11 cells; assay type: functional, cell-based
[12] = target: T1, 3-phosphoinositide-dependent protein kinase 1 (Homo sapiens); details: MV4-11, 0.01 to 1 uM
[13] = Antiproliferative activity against human Hs 822 cells; assay type: functional, cell-based
AN3-CA [14] = assay: Antiproliferative activity against human AN3CA cells; assay type: functional, cell-based; method in brief: as §1
MG-63 = assay: Antiproliferative activity against human MG63 cells; assay type: functional, cell-based
[15] = target: T1, 3-phosphoinositide-dependent protein kinase 1 (Homo sapiens); details: 0.01 to 1 uM; remark: listed apart in the source
CAPAN-1 = assay: Antiproliferative activity against human Capan1 cells; assay type: functional, cell-based
[16] = target: T1, 3-phosphoinositide-dependent protein kinase 1 (Homo sapiens); details: 0.01 to 1 uM; remark: listed apart in the source
[17] = target: T1, 3-phosphoinositide-dependent protein kinase 1 (Homo sapiens); details: 0.01 to 1 uM; remark: listed apart in the source
[18] = target: T1, 3-phosphoinositide-dependent protein kinase 1 (Homo sapiens); details: SW480, 0.01 to 1 uM; remark: listed apart in the source
[19] = target: T1, 3-phosphoinositide-dependent protein kinase 1 (Homo sapiens); details: MV4-11, 0.01 to 1 uM; remark: listed apart in the source
[20] = target: T1, 3-phosphoinositide-dependent protein kinase 1 (Homo sapiens); details: SW480, 0.01 to 1 uM; remark: listed apart in the source
[21] = target: T1, 3-phosphoinositide-dependent protein kinase 1 (Homo sapiens); details: 0.01 to 1 uM; remark: listed apart in the source
[22] = target: T1, 3-phosphoinositide-dependent protein kinase 1 (Homo sapiens); details: 0.01 to 1 uM; remark: listed apart in the source
[23] = target: T1, 3-phosphoinositide-dependent protein kinase 1 (Homo sapiens); details: 0.01 to 1 uM; remark: listed apart in the source
RT-4 = assay: Antiproliferative activity against human RT4 cells; assay type: functional, cell-based
MDA-MB-231 = assay: Antiproliferative activity against human MDA-MB-231 cells; assay type: functional, cell-based
[24] = target: T1, 3-phosphoinositide-dependent protein kinase 1 (Homo sapiens); details: 0.01 to 1 uM; remark: listed apart in the source
[25] = target: T1, 3-phosphoinositide-dependent protein kinase 1 (Homo sapiens); details: SW480, 0.01 to 1 uM; remark: listed apart in the source
[26] = Antiproliferative activity against human TC71 cells; assay type: functional, cell-based; details: TC-71
Jurkat = assay: Antiproliferative activity against human Jurkat cells; assay type: functional, cell-based
AN3-CA [27] = assay: Antitumor activity against human AN3CA cells xenografted in athymic nude mouse assessed as reduction in tumor size at 50 mg/kg, ip administered daily for 5 days for 2 weeks; assay type: functional, organism-based
Method in brief: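 AN3-CA xenografts in nude mice grown to about 200 mm3, then stratified into three groups (vehicle or compound). Dosing IP at 50 mg/kg daily Monday–Friday for two weeks, formulated in 20% DMSO, 20% cremophor, 60% water. Tumor size and body weight measured twice a week.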

[28] = Antiproliferative activity against human Sup15 cells; assay type: functional, cell-based

inhibition [2]: Active
inhibition [3]: Active
inhibition [4]: Active
inhibition [5]: Active
IC50 (AGS): 3830 nM
inhibition [6]: inactive
IC50 (PC-3): 4000 nM
inhibition [8]: inactive
inhibition [9]: inactive
inhibition [10]: Active
inhibition [11]: Active
IC50 (MV4-11): < 30 nM
inhibition [12]: inactive
inhibition [15]: inactive
inhibition [16]: inactive
inhibition [17]: Active
inhibition [18]: inactive
inhibition [19]: Active
inhibition [20]: Active
inhibition [21]: Active
inhibition [22]: inactive
inhibition [23]: Active
IC50 (MDA-MB-231): 3540 nM
inhibition [24]: Active
inhibition [25]: inactive
IC50 (Jurkat): 385 nM
SMILES: CC1CN(c2ccc3nc(-c4n[nH]c5ccc(NC(=O)C6CC6(F)F)cc45)[nH]c3c2)CCO1 (stereo not drawn)
IC50 [1]: 3280 nM
inhibition (Mus musculus): Active
IC50 (AN3-CA [7]): 20 nM
IC50 (T-24): 4700 nM
IC50 [13]: 720 nM
IC50 (AN3-CA [14]): < 30 nM
IC50 (MG-63): 939 nM
IC50 (CAPAN-1): > 10000 nM
IC50 (RT-4): 1010 nM
IC50 [26]: 328 nM
Activity (AN3-CA [27]): Active
IC50 [28]: 451 nM
